# In ChEMBL document CHEMBL4602731, “A γ-Lactam Siderophore Antibiotic Effective against Multidrug-Resistant Gram-Negative Bacilli” (J Med Chem, 2020):
# Assays:
# Klebsiella pneumoniae = test: Antimicrobial activity against Klebsiella pneumoniae clinical isolates by standard broth microdilution method; assay type: functional
# Pseudomonas aeruginosa [1] = test: Antimicrobial activity against Pseudomonas aeruginosa clinical isolate in presence of 1 ug/ml iron by standard broth microdilution method
# Pseudomonas aeruginosa [2] = test: Antimicrobial activity against Pseudomonas aeruginosa clinical isolate in presence of 0.1 ug/ml iron by standard broth microdilution method
# Pseudomonas aeruginosa [3] = test: Antimicrobial activity against Pseudomonas aeruginosa clinical isolate in presence of 10 ug/ml iron by standard broth microdilution method
# Pseudomonas aeruginosa [4] = test: Antimicrobial activity against Pseudomonas aeruginosa clinical isolates by standard broth microdilution method; assay type: functional
# [5] = molecular target: Penicillin-binding protein 3 (Pseudomonas aeruginosa) (UniProt Q51504); test: Stabilization of Pseudomonas aeruginosa PBP3 assessed as melting temperature at 0.2 mM by DSF thermal shift assay (reference value: 44.1 +/- 0.14 degC)
# Method in brief: (§1)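 Ligand at […], ceftazidime at 0.2 mM as positive control; no-ligand control with 1% DMSO. Derivative of fluorescence change plotted against temperature.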
# Pseudomonas aeruginosa [6] = test: Antimicrobial activity against Pseudomonas aeruginosa clinical isolate in absence of iron by standard broth microdilution method
# Escherichia coli = test: Antimicrobial activity against Escherichia coli clinical isolates by standard broth microdilution method; assay type: functional
# [7] = Substrate activity at VIM-2 (unknown origin) assessed as Kcat/Km ratio for compound hydrolysis by diode array spectrophotometry; assay type: ADME; details: bacteria
# [8] = Substrate activity at VIM-2 (unknown origin) assessed as Kcat for compound hydrolysis by diode array spectrophotometry; assay type: ADME; details: bacteria
# [9] = Substrate activity at IMP-1 (unknown origin) assessed as Kcat for compound hydrolysis by diode array spectrophotometry; assay type: ADME; details: bacteria
# [10] = Substrate activity at IMP-1 (unknown origin) assessed as Kcat/Km ratio for compound hydrolysis by diode array spectrophotometry; assay type: ADME; details: bacteria
# [11] = Substrate activity at KPC-2 (unknown origin) assessed as compound hydrolysis at 100 uM by diode array spectrophotometry; assay type: ADME; details: bacteria
# [12] = Substrate activity at PER-2 (unknown origin) assessed as compound hydrolysis at 100 uM by diode array spectrophotometry; assay type: ADME; details: bacteria
# [13] = Volume of distribution at steady state in CD1 mouse at 50 mg/kg, iv after 2 hrs by HPLC-MS/MS analysis; assay type: ADME, organism-based; details: in vivo
# Method in brief: (§2)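 CD-1 mice, single IV dose of 50 mg/kg, parallel sampling in groups of 24 animals. Blood is taken by cardiac puncture under isoflurane into lithium heparin or K2EDTA tubes and spun at 2500 × g for 15 min at 4 °C. Plasma is precipitated with acetonitrile and run on HPLC-MS/MS against a spiked-plasma calibration curve with internal standard. Parameters come from noncompartmental analysis.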
# [14] = molecular target: Penicillin-binding protein 3 (Pseudomonas aeruginosa, UniProt Q51504); test: Inhibition of Pseudomonas aeruginosa PBP3 assessed as reduction in fluorescence intensity of bocillin labeled protein pre-incubated for 20 mins before bocillin addition by SDS-PAGE analysis
# [15] = molecular target: Penicillin-binding protein 3 (Pseudomonas aeruginosa) (UniProt Q51504); test: Stabilization of Pseudomonas aeruginosa PBP3 assessed as melting temperature at 1 mM by DSF thermal shift assay (reference value: 44.1 +/- 0.14 degC); method in brief: as §1
# [16] = Substrate activity at OXA-24 (unknown origin) assessed as compound hydrolysis at 100 uM by diode array spectrophotometry; assay type: ADME; details: bacteria
# [17] = molecular target: Voltage-gated inwardly rectifying potassium channel KCNH2 (Homo sapiens, UniProt Q12809); test: Binding affinity to human ERG at 30 uM
# [18] = AUClast in CD1 mouse at 50 mg/kg, iv after 2 hrs by HPLC-MS/MS analysis; assay type: ADME, organism-based; set-up: time < 2 hr, dose 50 mg/kg, route intravenous; details: in vivo; method in brief: as §2
# [19] = Half life in CD1 mouse at 50 mg/kg, iv after 2 hrs by HPLC-MS/MS analysis; assay type: ADME, organism-based; details: in vivo; method in brief: as §2
# [20] = Substrate activity at NDM-1 (unknown origin) assessed as Kcat for compound hydrolysis by diode array spectrophotometry; assay type: ADME; details: bacteria
# Method in brief: (§3)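 The compound is the substrate, in molar excess for pseudo-first-order conditions. Hydrolysis is followed spectrophotometrically at Δε336 = −5500 M−1 cm−1 in a 1 cm quartz cuvette.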
# [21] = Solubility in pH 7.5 phosphate buffer by nephelometry; assay type: physicochemical
# Method in brief: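 Solubility in pH 7.5 phosphate buffer, measured by nephelometry.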
# [22] = molecular target: Penicillin-binding protein 3 (Pseudomonas aeruginosa) (UniProt Q51504); test: Stabilization of Pseudomonas aeruginosa PBP3 assessed as increase in melting temperature at 1 mM by DSF thermal shift assay
# Pseudomonas aeruginosa [23] = test: Antimicrobial activity against Pseudomonas aeruginosa PAO1 in presence of 1 ug/ml iron by standard broth microdilution method; assay type: functional
# Method in brief: (§4)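 MICs by CLSI broth microdilution, inoculum 6 × 10^4 CFU/mL, in cation-adjusted Mueller–Hinton broth iron-depleted with cation-exchange resin (reported to leave 0.02 μg/mL iron). Soluble iron added back; total media iron expected 0.02, 0.12, 1.02 and 10.02 μg/mL.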
# [24] = Initial drug concentration in CD1 mouse at 50 mg/kg, iv after 2 hrs by HPLC-MS/MS analysis; assay type: ADME, organism-based; details: in vivo; method in brief: as §2
# Pseudomonas aeruginosa [25] = test: Antimicrobial activity against Pseudomonas aeruginosa PAO1 in presence of 0.1 ug/ml iron by standard broth microdilution method; assay type: functional
# Method in brief: (§5)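 CLSI broth microdilution in iron-depleted cation-adjusted Mueller–Hinton broth, made by cation-exchange resin treatment, with an inoculum of 6 × 10^4 CFU/mL. For the iron series, soluble iron is added to the depleted medium. Total iron in the tested media is expected to be 0.02, 0.12, 1.02 and 10.02 μg/mL.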
# [26] = AUC (infinity) in CD1 mouse at 50 mg/kg, iv after 2 hrs by HPLC-MS/MS analysis; assay type: ADME, organism-based; set-up: dose 50 mg/kg, route intravenous, time infinity; details: in vivo; method in brief: as §2
# [27] = Stability in pH 7.5 phosphate buffer assessed as compound hydrolysis after 2 weeks at room temperature; assay type: physicochemical; details: read-out: Drug degradation
# [28] = Half life human liver microsomes; assay type: ADME, Microsome
# [29] = molecular target: Prostaglandin G/H synthase 1 (Homo sapiens) (UniProt P23219); test: Inhibition of COX1 (unknown origin) at 30 uM relative to control
# Method in brief: (§6)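 Safety panel of 44 enzymes, receptors and channels, with compound tested at 30 μM. Percent inhibition is measured.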
# [30] = Substrate activity at NDM-1 (unknown origin) assessed as Kcat/Km ratio for compound hydrolysis by diode array spectrophotometry; assay type: ADME; details: bacteria; method in brief: as §3
# [31] = molecular target: cGMP-inhibited 3',5'-cyclic phosphodiesterase 3A (Homo sapiens) (UniProt Q14432); test: Inhibition of PDE3A (unknown origin) at 30 uM relative to control; method in brief: as §6
# [32] = Substrate activity at OXA-23 (unknown origin) assessed as compound hydrolysis at 100 uM by diode array spectrophotometry; assay type: ADME; details: bacteria
# Cytochrome P450 = test: Inhibition of CYP450 (unknown origin) at 30 uM; assay type: ADME, protein assay; details: human
# [33] = AUC (extrapolated) in CD1 mouse at 50 mg/kg, iv after 2 hrs by HPLC-MS/MS analysis; assay type: ADME, organism-based; details: in vivo; method in brief: as §2
# [34] = Plasma concentration CD1 mouse at 50 mg/kg, iv after 2 hrs by HPLC-MS/MS analysis; assay type: ADME, organism-based; method in brief: as §2
# [35] = Half life CD1 mouse liver microsomes; assay type: ADME, Microsome
# Pseudomonas aeruginosa [36] = test: Antimicrobial activity against Pseudomonas aeruginosa PAO1 in presence of 10 ug/ml iron by standard broth microdilution method; assay type: functional; method in brief: as §4
# Hepatocyte = test: Toxicity in human primary hepatocytes at 100 uM incubated for 72 hrs; assay type: cell-based
# Method in brief: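 Primary human hepatocytes exposed to compound at a maximum of 100 μM for 72 h.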
# [37] = Stability in pH 7.5 phosphate buffer assessed as compound hydrolysis measured 24 hrs after reconstitution; assay type: physicochemical; details: read-out: Drug degradation
# Pseudomonas aeruginosa [38] = test: Antimicrobial activity against Pseudomonas aeruginosa PAO1 in absence of iron by standard broth microdilution method; assay type: functional; method in brief: as §5
# [39] = Inhibition of Acinetobacter baumanni PBP3 assessed as reduction in fluorescence intensity of bocillin labeled protein by SDS-PAGE analysis; set-up: species or system Acinetobacter baumannii
# Chain of Penicillin-binding protein 3 (Pseudomonas aeruginosa) (Q51504 as listed by the source): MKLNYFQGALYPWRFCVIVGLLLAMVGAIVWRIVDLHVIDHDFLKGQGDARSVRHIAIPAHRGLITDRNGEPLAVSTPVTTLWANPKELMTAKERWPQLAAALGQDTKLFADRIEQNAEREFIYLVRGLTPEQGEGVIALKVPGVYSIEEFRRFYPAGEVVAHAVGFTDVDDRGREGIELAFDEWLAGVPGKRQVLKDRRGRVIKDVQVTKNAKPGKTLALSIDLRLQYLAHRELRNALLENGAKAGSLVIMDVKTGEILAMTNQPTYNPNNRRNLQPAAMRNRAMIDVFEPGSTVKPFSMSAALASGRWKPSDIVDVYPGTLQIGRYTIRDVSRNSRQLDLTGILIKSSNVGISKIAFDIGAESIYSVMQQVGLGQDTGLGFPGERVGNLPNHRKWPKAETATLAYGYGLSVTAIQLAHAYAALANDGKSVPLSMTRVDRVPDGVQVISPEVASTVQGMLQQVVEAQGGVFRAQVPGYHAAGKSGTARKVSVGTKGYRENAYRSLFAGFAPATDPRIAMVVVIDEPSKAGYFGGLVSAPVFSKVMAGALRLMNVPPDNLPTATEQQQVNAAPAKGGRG
# Chain of Prostaglandin G/H synthase 1 (Homo sapiens) (P23219 whole entry): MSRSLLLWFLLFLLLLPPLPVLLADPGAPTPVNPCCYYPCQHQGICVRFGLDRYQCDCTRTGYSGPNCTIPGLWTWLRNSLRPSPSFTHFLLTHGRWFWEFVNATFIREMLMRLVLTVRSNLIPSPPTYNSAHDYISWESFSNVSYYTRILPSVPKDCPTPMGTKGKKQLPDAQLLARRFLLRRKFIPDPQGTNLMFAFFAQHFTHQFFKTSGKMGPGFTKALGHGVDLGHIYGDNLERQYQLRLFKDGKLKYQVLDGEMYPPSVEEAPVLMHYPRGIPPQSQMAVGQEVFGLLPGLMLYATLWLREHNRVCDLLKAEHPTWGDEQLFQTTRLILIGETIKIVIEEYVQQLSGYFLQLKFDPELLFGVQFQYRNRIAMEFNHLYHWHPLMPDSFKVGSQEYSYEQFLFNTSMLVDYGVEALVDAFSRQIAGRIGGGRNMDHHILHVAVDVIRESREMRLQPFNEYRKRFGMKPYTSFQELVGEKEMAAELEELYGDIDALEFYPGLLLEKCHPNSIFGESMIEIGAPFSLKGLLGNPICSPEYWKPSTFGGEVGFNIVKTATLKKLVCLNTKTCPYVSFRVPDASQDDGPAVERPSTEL
# Chain of cGMP-inhibited 3',5'-cyclic phosphodiesterase 3A (Homo sapiens) (Q14432 whole entry): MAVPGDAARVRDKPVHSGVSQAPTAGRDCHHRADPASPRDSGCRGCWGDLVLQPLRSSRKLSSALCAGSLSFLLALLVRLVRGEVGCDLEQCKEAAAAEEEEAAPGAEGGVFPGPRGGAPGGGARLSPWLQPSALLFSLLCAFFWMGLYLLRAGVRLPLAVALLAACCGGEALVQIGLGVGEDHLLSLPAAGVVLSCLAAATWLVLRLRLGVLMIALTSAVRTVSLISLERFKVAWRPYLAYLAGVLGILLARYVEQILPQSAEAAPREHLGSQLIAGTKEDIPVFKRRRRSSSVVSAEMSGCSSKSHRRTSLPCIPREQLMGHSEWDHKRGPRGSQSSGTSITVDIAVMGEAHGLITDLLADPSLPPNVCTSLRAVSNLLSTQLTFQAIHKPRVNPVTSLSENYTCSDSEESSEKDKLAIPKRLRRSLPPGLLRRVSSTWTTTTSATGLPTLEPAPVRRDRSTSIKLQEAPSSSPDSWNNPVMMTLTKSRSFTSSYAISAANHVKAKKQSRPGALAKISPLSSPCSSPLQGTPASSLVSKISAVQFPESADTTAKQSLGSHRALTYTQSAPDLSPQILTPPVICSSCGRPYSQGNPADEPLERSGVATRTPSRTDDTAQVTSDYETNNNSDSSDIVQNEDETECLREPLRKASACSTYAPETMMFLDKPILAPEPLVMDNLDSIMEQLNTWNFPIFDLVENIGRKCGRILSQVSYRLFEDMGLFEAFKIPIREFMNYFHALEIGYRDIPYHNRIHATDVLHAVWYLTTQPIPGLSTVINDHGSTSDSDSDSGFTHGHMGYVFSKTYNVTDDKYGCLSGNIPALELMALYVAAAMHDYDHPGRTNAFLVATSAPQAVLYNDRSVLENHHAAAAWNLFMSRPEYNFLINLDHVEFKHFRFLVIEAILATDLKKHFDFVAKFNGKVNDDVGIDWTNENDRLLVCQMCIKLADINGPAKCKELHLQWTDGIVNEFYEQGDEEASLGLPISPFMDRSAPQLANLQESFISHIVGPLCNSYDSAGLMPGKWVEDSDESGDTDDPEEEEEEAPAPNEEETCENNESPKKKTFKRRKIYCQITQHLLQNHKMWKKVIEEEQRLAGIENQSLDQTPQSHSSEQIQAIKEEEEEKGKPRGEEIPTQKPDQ
# Chain of Penicillin-binding protein 3 (Q51504 whole entry): as the sequence (Q51504 as listed by the source) above
# Chain of Voltage-gated inwardly rectifying potassium channel KCNH2 (Q12809 whole entry): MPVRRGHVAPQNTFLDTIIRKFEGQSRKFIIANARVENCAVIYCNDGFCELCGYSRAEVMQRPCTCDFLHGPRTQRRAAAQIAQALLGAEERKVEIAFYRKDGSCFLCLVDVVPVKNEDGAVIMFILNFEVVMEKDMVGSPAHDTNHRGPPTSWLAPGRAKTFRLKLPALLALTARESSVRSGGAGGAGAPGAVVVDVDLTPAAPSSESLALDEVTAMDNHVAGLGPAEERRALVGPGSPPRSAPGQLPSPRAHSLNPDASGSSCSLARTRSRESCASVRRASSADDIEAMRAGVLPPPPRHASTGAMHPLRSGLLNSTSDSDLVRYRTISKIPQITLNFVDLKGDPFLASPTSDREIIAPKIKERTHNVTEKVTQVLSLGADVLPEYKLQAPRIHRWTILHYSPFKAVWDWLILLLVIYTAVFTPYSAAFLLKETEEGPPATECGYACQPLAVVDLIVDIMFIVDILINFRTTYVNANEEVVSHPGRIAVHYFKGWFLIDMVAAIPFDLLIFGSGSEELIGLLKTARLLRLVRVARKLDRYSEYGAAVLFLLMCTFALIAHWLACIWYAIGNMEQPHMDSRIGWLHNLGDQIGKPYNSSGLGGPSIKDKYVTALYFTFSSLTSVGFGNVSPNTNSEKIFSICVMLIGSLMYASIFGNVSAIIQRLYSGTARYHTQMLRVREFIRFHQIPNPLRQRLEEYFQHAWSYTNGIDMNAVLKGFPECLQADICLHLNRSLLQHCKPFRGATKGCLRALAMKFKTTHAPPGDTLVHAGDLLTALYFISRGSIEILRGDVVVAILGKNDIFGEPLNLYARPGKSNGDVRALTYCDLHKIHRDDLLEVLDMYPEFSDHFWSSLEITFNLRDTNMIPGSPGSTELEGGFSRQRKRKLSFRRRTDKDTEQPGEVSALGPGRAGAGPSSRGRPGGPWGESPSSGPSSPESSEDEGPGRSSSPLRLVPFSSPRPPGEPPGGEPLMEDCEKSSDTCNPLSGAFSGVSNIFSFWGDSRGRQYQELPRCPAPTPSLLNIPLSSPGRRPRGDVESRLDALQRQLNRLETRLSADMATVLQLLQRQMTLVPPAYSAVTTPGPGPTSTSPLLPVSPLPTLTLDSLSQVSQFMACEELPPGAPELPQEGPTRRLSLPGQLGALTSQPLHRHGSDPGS
structure (smiles),measurement,setting,value
CC(C)(O/N=C(\C(=O)N[C@@H]1C(=O)N2C(C(=O)[O-])=C(C[n+]3ccccc3)CS[C@H]12)c1csc(N)n1)C(=O)O [CEFTAZIDIME],MIC50,Klebsiella pneumoniae,> 64 µg/mL
same,MIC90,Klebsiella pneumoniae,> 64 µg/mL
same,MIC,Pseudomonas aeruginosa [1],1 µg/mL
same,MIC,Pseudomonas aeruginosa [2],1 µg/mL
same,MIC,Pseudomonas aeruginosa [3],1 µg/mL
same,MIC50,Pseudomonas aeruginosa [4],4 µg/mL
same,MIC90,Pseudomonas aeruginosa [4],> 16 µg/mL
same,Tm,[5],56.5 °C
same,MIC,Pseudomonas aeruginosa [6],1 µg/mL
same,MIC50,Escherichia coli,2 µg/mL
same,MIC90,Escherichia coli,> 16 µg/mL
C[C@@H](O)[C@H]1C(=O)N2C(C(=O)O)=C(SCCN=CN)C[C@H]12 [IMIPENEM ANHYDROUS],Kcat/Km,[7],6.7e+06 M⁻¹ s⁻¹
same,Kcat,[8],57 s⁻¹
same,Kcat,[9],36 s⁻¹
same,Kcat/Km,[10],3.2e+06 M⁻¹ s⁻¹
CC(C)(O/N=C(\C(=O)N[C@H]1CN2CC(C(=O)NCCN3C(=O)c4cc(O)c(O)cc4C3=O)=C(C(=O)O)N2C1=O)c1csc(N)n1)C(=O)O,Activity,[11],Not Active
same,Activity,[12],Not Active
same,Vdss,[13],2 L/kg
same,IC50,[14],2.5 µM
same,MIC50,Klebsiella pneumoniae,1 µg/mL
same,MIC,Pseudomonas aeruginosa [1],> 16 µg/mL
same,Kcat/Km,[7],20000 M⁻¹ s⁻¹
same,Tm,[15],51 °C
same,Activity,[16],Not Active
same,Activity,[17],Not Active
same,AUClast,[18],55866 ng·h/mL
same,t1/2,[19],11 h
same,Kcat,[20],7 s⁻¹
same,Kcat,[8],20 s⁻¹
same,solubility kinetic,[21],> 100 µM
same,ΔTm,[22],7 °C
same,MIC,Pseudomonas aeruginosa [23],16 µg/mL
same,MIC,Pseudomonas aeruginosa [3],> 16 µg/mL
same,C0,[24],200844 ng/mL
same,MIC,Pseudomonas aeruginosa [25],2 µg/mL
same,Kcat,[9],5 s⁻¹
same,AUC,[26],57791 ng·h/mL
same,degraded at 336 h,[27],4%
same,t1/2,[28],> 1 h
same,MIC50,Pseudomonas aeruginosa [4],1 µg/mL
same,MIC90,Pseudomonas aeruginosa [4],8 µg/mL
same,Kcat/Km,[10],70000 M⁻¹ s⁻¹
same,inhibition,[29],63%
same,Kcat/Km,[30],20000 M⁻¹ s⁻¹
same,inhibition,[31],66%
same,Activity,[32],Not Active
same,inhibition (INH),Cytochrome P450,Not Active
same,%AUCextra,[33],3%
same,MIC,Pseudomonas aeruginosa [6],0.5 µg/mL
same,concentration at 2 h,[34],1400 ng/mL
same,t1/2,[35],> 1 h
same,MIC,Pseudomonas aeruginosa [36],> 16 µg/mL
same,Activity,Hepatocyte,Non-Toxic
same,MIC50,Escherichia coli,1 µg/mL
C[C@@H](O)[C@H]1C(=O)N2C(C(=O)O)=C(S[C@@H]3CN[C@H](C(=O)N(C)C)C3)[C@H](C)[C@H]12 [MEROPENEM],MIC50,Klebsiella pneumoniae,16 µg/mL
same,MIC90,Klebsiella pneumoniae,> 64 µg/mL
same,MIC50,Pseudomonas aeruginosa [4],2 µg/mL
same,MIC90,Pseudomonas aeruginosa [4],> 8 µg/mL
same,degraded at 24 h,[37],> 30%
same,MIC50,Escherichia coli,≤ 1 µg/mL
same,MIC90,Escherichia coli,8 µg/mL
CC(C)(O/N=C(\C(=O)N[C@@H]1C(=O)N2C(C(=O)[O-])=C(C[N+]3(CCNC(=O)c4ccc(O)c(O)c4Cl)CCCC3)CS[C@H]12)c1csc(N)n1)C(=O)O [CEFIDEROCOL],MIC,Pseudomonas aeruginosa [1],0.25 µg/mL
same,MIC,Pseudomonas aeruginosa [2],0.13 µg/mL
same,MIC,Pseudomonas aeruginosa [23],0.5 µg/mL
same,MIC,Pseudomonas aeruginosa [3],1 µg/mL
same,MIC,Pseudomonas aeruginosa [38],0.06 µg/mL
same,MIC,Pseudomonas aeruginosa [6],0.13 µg/mL
same,MIC,Pseudomonas aeruginosa [36],2 µg/mL
NC(=O)[C@@H]1CC[C@@H]2CN1C(=O)N2OS(=O)(=O)O [AVIBACTAM],MIC50,Klebsiella pneumoniae,0.5 µg/mL
same,MIC90,Klebsiella pneumoniae,2 µg/mL
same,MIC50,Pseudomonas aeruginosa [4],4 µg/mL
same,MIC90,Pseudomonas aeruginosa [4],> 32 µg/mL
C[C@@H](O)[C@H]1C(=O)N2C(C(=O)O)=C(S[C@@H]3CN[C@H](CNS(N)(=O)=O)C3)[C@H](C)[C@H]12 [DORIPENEM],IC50,[39],2.3 µM
